Experimental data collected from several papers.
Lines come from different studies, so protocols differ.
EHMT1: Histone-lysine N-methyltransferase EHMT1 (EHMT1, Homo sapiens, UniProt Q9H9B1)
ADORA2A: Adenosine receptor A2a (ADORA2A, Homo sapiens, UniProt P29274)
SPHK1: Sphingosine kinase 1 (SPHK1, Homo sapiens, UniProt Q9NYA1)
PARP1: Poly [ADP-ribose] polymerase 1 (PARP1, Homo sapiens, UniProt P09874)
CNR1: Cannabinoid receptor 1 (CNR1, Homo sapiens, UniProt P21554)
OPRK1: Kappa-type opioid receptor (OPRK1, Homo sapiens, UniProt P41145)
PDE5A: cGMP-specific 3',5'-cyclic phosphodiesterase (PDE5A, Homo sapiens, UniProt O76074)
SIGMAR1: Sigma non-opioid intracellular receptor 1 (SIGMAR1, Homo sapiens, UniProt Q99720)

`COc1cc(NC(C)=O)c(Cl)cc1C(=O)Nc1nccs1` gave an inhibition of 8.7% (5-hydroxytryptamine receptor 2A (HTR2A, Homo sapiens, UniProt P28223); ligand displacement; radioligand; 10 µM).
With `CCCCC(CC)CNC(=N)NC(=N)NCCCCCCNC(=N)NC(=N)NCC(CC)CCCC` (centres unmarked) the inhibition was -22% (EHMT1; cell-free assay; 10 µM).
`O=C(CN1CCN(c2ccccc2)CC1)Nc1ccc2oc(-c3ccco3)nc2c1` has an inhibition of 12% (ADORA2A; ligand displacement; radioligand; 10 µM; cell membranes).
`[H]/N=C(\N)N1CCC[C@H]1c1nc(-c2ccc(OCC=CCCCC)c(C(F)(F)F)c2)no1` gave an inhibition of 23% (SPHK1; enzyme activity; inhibitor; radiometric; 1 µM).
With `O=c1[nH]c(-c2c[nH]c3ncccc23)nc2ccccc12` the inhibition was 28% (PARP1; enzyme activity; inhibitor; ELISA; 10 µM).
With `CN(C)C1CCN(CC#Cc2nn(C3CCCC3)c3nc(NCc4ccccc4)ncc23)C1` (centres unmarked) the inhibition was 4% (Cytoplasmic tyrosine-protein kinase BMX (BMX, Homo sapiens, UniProt P51813); enzyme activity; inhibitor; FRET; 1 µM).
`O=C(c1ccc(Cl)cc1)N(Cc1ccccc1)C1CCCCC1` has an inhibition of 9.1% (ADORA2A; cell-free assay; 10 µM).
`COc1ccc(CCc2ccc(-c3noc([C@@H]4CCCN4C(=N)N)n3)cc2C(F)(F)F)cc1` has an inhibition of 0% (SPHK1; enzyme activity; inhibitor; radiometric; 1 µM).
The inhibition of `Oc1cccc(Nc2nc(-c3ccc(F)cc3F)cs2)c1` is reported as 5.9% (CNR1; cell-free assay; 10 µM).
`N#Cc1cc(Cn2c(N3CCCC3)nc3ccccc32)ccc1F` gave an inhibition of -11.7% (OPRK1; ligand displacement; 10 µM).
The inhibition of `CCN1C(=O)[C@H]2Cc3c([nH]c4ccccc34)[C@@H](c3cccnc3)N2C1=O` is reported as 102% (PDE5A; enzyme activity; inhibitor; FP; 50 µM).
The inhibition of `CCN(CC)c1ccc(C2Nc3ccc(C(=O)c4ccccc4)cc3NC3=C2C(=O)CC(C)(C)C3)cc1` (centres unmarked) is reported as 10% (OPRK1; ligand displacement; radioligand; 10 µM).
`CCN1C(=O)[C@@H]2Cc3c([nH]c4ccccc34)[C@H](c3ccc(OC)c(OC)c3)N2C1=O` gave an inhibition of 52% (PDE5A; enzyme activity; inhibitor; FP; 50 µM).
The inhibition of `Ic1cccc2cnccc12` is reported as 21% (SIGMAR1; ligand displacement; radioligand; 10 µM).
The inhibition of `O=C1N=C(N2CCCCN2)S/C1=C\c1ccc(F)cc1O` is reported as 11% (Thromboxane A2 receptor (TBXA2R, Homo sapiens, UniProt P21731); ligand displacement; radioligand; 10 µM).
With `CN1CC(Oc2cnc(C#N)cc2-c2ccn3nc(NC(=O)C4CC4)cc3c2)C1` the inhibition was -7% (Testis-specific serine/threonine-protein kinase 4 (TSSK4, Homo sapiens, UniProt Q6SA08); enzyme activity; inhibitor; 1 µM).
For `O=C1NCCCc2ccc(F)cc21`, the inhibition was 15% (PARP1; enzyme activity; inhibitor; 10 µM).
`CC(C)(C)N1C(=O)[C@H]2Cc3c([nH]c4ccccc34)[C@@H](c3cccnc3)N2C1=O` has an inhibition of 90% (PDE5A; enzyme activity; inhibitor; FP; 50 µM).
With `O=c1oc2c(O)c(O)cc3c(=O)oc4c(O)c(O)cc1c4c23` the inhibition was 6% (EHMT1; cell-free assay; 10 µM).
`CCN(Cc1ccccc1C(F)(F)F)C(=O)C1CCN(S(=O)(=O)c2ccc3[nH]ncc3c2)CC1` gave an inhibition of 5% (OPRK1; ligand displacement; radioligand; 10 µM).
The inhibition of `COC(=O)[C@@H]1Cc2c([nH]c3ccccc23)[C@H](c2ccc(OC)c(OC)c2)N1` is reported as 8% (PDE5A; enzyme activity; inhibitor; FP; 50 µM).
`O=C(CSc1nc2nccnc2c(=O)n1CCc1ccccc1)Nc1nccs1` gave an inhibition of 8% (SPHK1; enzyme activity; inhibitor; 10 µM).
`O=C(Nc1ccc(S(=O)(=O)N2CCC(Cl)CC2)cc1)c1ccc([N+](=O)[O-])o1` gave an inhibition of 38% (SIGMAR1; ligand displacement; radioligand; 10 µM).
`COc1ccc(-n2nc(OCCCN3CCCCC3)ccc2=O)cc1` gave an inhibition of 43.8% (CNR1; ligand displacement; 1 µM).
For `Cn1cncc1C1=CN(c2ncnc3[nH]cnc23)CCS1`, the inhibition was 30.7% (Interleukin-1 receptor-associated kinase-like 2 (IRAK2, Homo sapiens, UniProt O43187); enzyme activity; inhibitor; radiometric; 50 nM).
The inhibition of `[H]/N=C(\N)N1CCC[C@H]1c1nc(-c2ccc(OCC=Cc3ccc(F)cc3)c(C(F)(F)F)c2)no1` is reported as 0% (SPHK1; enzyme activity; inhibitor; radiometric; 1 µM).
The inhibition of `COc1ccc([C@@H]2c3[nH]c4ccccc4c3C[C@@H]3C(=O)N(C(C)(C)C)C(=O)N23)cc1OC` is reported as 54% (PDE5A; enzyme activity; inhibitor; FP; 50 µM).
For `O=C(O[C@@H]1Cc2c(O)cc(O)cc2O[C@@H]1c1cc(O)c(=O)c2c(O)c(O)cc([C@H]3Oc4cc(O)cc(O)c4C[C@H]3OC(=O)c3cc(O)c(O)c(O)c3)c2c1)c1cc(O)c(O)c(O)c1`, the inhibition was 0% (EHMT1; cell-free assay; 10 µM).
For `O=C(c1ccc(F)cc1)N(Cc1ccccc1)C1CCCCC1`, the inhibition was 9% (SIGMAR1; cell-free assay; 10 µM).
`COC(=O)[C@H]1Cc2c([nH]c3ccccc23)[C@H](c2cccnc2)N1` gave an inhibition of 30% (PDE5A; enzyme activity; inhibitor; FP; 50 µM).
For `CCCCCC=CCOc1ccc(-c2noc([C@@H]3CCCN3C(=N)N)n2)cc1C(F)(F)F` (mixture of isomers), the inhibition was 54% (SPHK1; enzyme activity; inhibitor; radiometric; 1 µM).
With `O=C1C=CC(=O)c2c(O)cccc21` the inhibition was -1% (EHMT1; cell-free assay; 10 µM).
`COCCOc1ccc(N2CCN(Cc3ccc4oc(-c5ccco5)nc4c3)CC2)cc1` has an inhibition of 14% (ADORA2A; ligand displacement; radioligand; 10 µM; cell membranes).
`Cc1cnc(C(=O)NCCNC(=O)Cn2[nH]c(=O)c3ccccc3c2=O)cn1` has an inhibition of ~50% (PARP1; enzyme activity; inhibitor; 0.5 µM).
`O=c1c(-c2cc(O)c(O)c(O)c2)coc2cc(O)c(O)c(O)c12` gave an inhibition of 0% (EHMT1; cell-free assay; 10 µM).
`O=C(c1ccc(-c2nc3ccccc3c(=O)[nH]2)c(F)c1)N1CCn2c(nnc2C(F)(F)F)C1` gave an inhibition of 13% (PARP1; enzyme activity; inhibitor; ELISA; 1 µM).
`O=C1NCCCc2c(O)cccc21` gave an inhibition of 43% (PARP1; enzyme activity; inhibitor; 10 µM).
`C=CCN1C(=O)[C@H]2Cc3c([nH]c4ccccc34)[C@@H](c3ccc(Br)s3)N2C1=O` has an inhibition of 96% (PDE5A; enzyme activity; inhibitor; FP; 10 µM).
With `CC(C)CCn1c(SCC(=O)Nc2ccccc2C(F)(F)F)nc2nccnc2c1=O` the inhibition was < 20% (SPHK1; enzyme activity; inhibitor; 10 µM).
`O=C(CN1CCNCC1)Nc1ccc2oc(-c3ccco3)nc2c1` has an inhibition of 8% (ADORA2A; ligand displacement; radioligand; 10 µM; cell membranes).
`O=C(CSc1nc2nccnc2c(=O)n1CCc1ccccc1)Nc1ccccc1` has an inhibition of < 20% (SPHK1; enzyme activity; inhibitor; 10 µM).
The inhibition of `CCCCC=CCOc1ccc(-c2noc([C@@H]3CCCN3C(=N)N)n2)cc1C(F)(F)F` is reported as 18% (SPHK1; enzyme activity; inhibitor; radiometric; 1 µM).
With `COc1ccc(-c2nc3cc(CCN4CCN(c5ccccc5)CC4)ccc3o2)cc1OC` the inhibition was 5% (ADORA2A; ligand displacement; radioligand; 10 µM; cell membranes).
The inhibition of `N=C(N)N1CCC[C@H]1c1nc(-c2ccc(CCC3CCCC3)c(C(F)(F)F)c2)no1` is reported as 0% (SPHK1; enzyme activity; inhibitor; radiometric; 1 µM).
The inhibition of `COC(=O)[C@H]1Cc2c([nH]c3ccccc23)[C@H](c2ccc(OC)c(OC)c2)N1C(=O)CCl` is reported as 75% (PDE5A; enzyme activity; inhibitor; FP; 50 µM).
`O=C(O)CCCCCCCCCCCC[C@@H]1C=CCC1` gave an inhibition of -11% (EHMT1; cell-free assay; 10 µM).
For `CCc1ccc(CCc2ccc(-c3noc([C@@H]4CCCN4C(=N)N)n3)cc2C(F)(F)F)cc1`, the inhibition was 13% (SPHK1; enzyme activity; inhibitor; radiometric; 1 µM).
